In the library only some 1.3% were active in any assay of this set; here they are far more common.
PfG6PD inh – PfG6PD enzyme inhibitors, primary screen, biochemical, fluorescence intensity, uHTS. PfGluPho enzyme, NADPH resazurin-diaphorase fluorescence. inhibition, % at 20 µM. AID 504690, 2011. actives 0.78% (n = 350,000);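 active = inhibition reaching at least a set limit at 20 µM in the primary screen, cut at about 59% in these data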
Diaphorase inh – diaphorase inhibitors and chemical oxidizers, primary screen, counter-screen for diaphorase-coupled primary assays, biochemical, uHTS, resorufin fluorescence. diaphorase resazurin-to-resorufin fluorescence, NADH, 16 min; bacterial (C. kluyveri) enzyme, not human. inhibition, % at 20 µM. actives 0.69% (n = 190,000);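 active = primary screen inhibition at 20 µM above a set limit, cut at about 50% in these data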
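Test system: diaphorase enzyme from Clostridium kluyveri; amount: diaphorase at 0.14 U/mL in enzyme working solution; detection: fluorescence of resorufin formed from resazurin, Ex 544/Em 590 nm; times: reaction incubation of 16 min at room temperature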
G6PDH counter – L. mesenteroides G6PDH inhibitors, counter-screen for G6PDH-coupled screening assays, biochemical, Leuconostoc mesenteroides enzyme; inhibition, % at 5 µM; AID 1020, 2008; Purified L. mesenteroides G6PDH, diaphorase/resazurin coupled fluorescence, 45 min; actives 0.12% (n = 200,000); glucose-6-phosphate dehydrogenase [Leuconostoc mesenteroides]; in the data active = inhibition above about 50%
HKDC1 inh – HKDC1 hexokinase inhibitors, primary screen, biochemical, fluorescence, uHTS | Q2TB90 | recombinant HKDC1, G6PDH/diaphorase resazurin coupled fluorescence | inhibition, % at 20 µM | actives 0.16% (n = 340,000) | AID 493160, 2011;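 active = inhibition above about 35% when tested at 20 µM, limit read from the data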
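Assay system: recombinant HKDC1 hexokinase; detection: coupled resazurin fluorescence, excitation 525 nm, emission 613 nm; benchmarks: DMSO-plus-enzyme-mix negative control, buffer-substituted positive control; compound dosing: single 20 µM dose; schedule: 90 min at room temperature in dark; also added: glucose plus 1 mM ATP as hexokinase substrates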
Diaphorase act – compounds boosting diaphorase resazurin reduction – biochemical, uHTS, resorufin fluorescence, counter-screen for diaphorase-coupled primary assays, primary screen | actives 0.005% (n = 190,000) | activation factor at 20 µM | AID 1229, 2008 | Diaphorase/resazurin coupled assay, 16 min; active compounds read high; 1 = vehicle wells, 0 = NADH-free wells;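 active = diaphorase activity raised at least twofold by the compound at 20 µM; inactive = activation factor below 2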
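Material: purified diaphorase enzyme from Clostridium kluyveri / Medium: HEPES pH 7.4 buffer with MgCl2 and Tween 20 / Schedule: enzyme reaction of 16 min at room temperature / Measured by: resorufin fluorescence, excitation 544 nm, emission 590 nm / Evaluation: rise in resorufin formation, marking diaphorase activation or chemical reduction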
Tb hexokinase – Trypanosoma brucei hexokinase 1 inhibitors, primary screen, biochemical, G6PDH-coupled NADH absorbance, MLSCN library | hexokinase 1 [Trypanosoma brucei] | inhibition, % at 10 µM | AID 1430, 2008 | recombinant TbHK1, G6PDH-coupled NADH A340 | actives 0.11% (n = 220,000);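 active = inhibition of 50% or more in the single-dose primary screen; inactive = inhibition below 50%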
PfG6PD confirm – PfG6PD inhibitors, hit retest, confirmation, biochemical, fluorescence intensity, single concentration. actives 34% (n = 2,400). AID 504753, 2011. shares compounds with PfG6PD inh. inhibition, % at 20 µM. recombinant PfGluPho, NADPH-diaphorase-resazurin fluorescence;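 active = inhibition of at least 50% at 20 µM in any single replicate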
Diaphorase 10uM – diaphorase inhibitors and chemical oxidizers, confirmation, counter-screen for P. falciparum G6PD inhibitor project, biochemical, fluorescence intensity, 10 µM NADPH; shares compounds with PfG6PD inh; diaphorase-coupled resazurin reduction, NADPH 10 uM; inhibition, % at 20 µM; actives 39% (n = 820); AID 504862, 2011;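 active = average inhibition reaching 50% or more with the compound at 20 µM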;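 also: resorufin red fluorescence formed as diaphorase reduces resazurin using NADPH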
Diaphorase 30uM – diaphorase inhibitors and chemical oxidizers, confirmation, counter-screen for P. falciparum G6PD inhibitor project, biochemical, fluorescence intensity, 30 µM NADPH | shares compounds with PfG6PD inh | Diaphorase/resazurin coupled assay, resorufin fluorescence | inhibition, % at 20 µM | actives 29% (n = 820);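 active = inhibition averaging 50% or more, tested at 20 µM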
Large screens that a line does not name were inactive (follow-up assays come after a bar, where shown).

N#C/C(C(=O)Nc1ccc(Cl)cc1)=C(/S)Nc1ccccc1	PfG6PD inh 95 (no result: Diaphorase inh, G6PDH counter, Diaphorase act, Tb hexokinase) | PfG6PD confirm 83 | Diaphorase 10uM inactive | Diaphorase 30uM inactive
Cc1cc(O)c(C(C)C)cc1N=Cc1ccccc1[N+](=O)[O-]	PfG6PD inh 100.9 (no result: Diaphorase inh, G6PDH counter, Diaphorase act, Tb hexokinase) | PfG6PD confirm 65.1 | Diaphorase 10uM inactive | Diaphorase 30uM inactive
Cc1ccc(C(C)(C)NC(=O)C2CCC(=O)N(Cc3ccccc3F)C2)cc1 (stereo not given)	none (no result: Diaphorase inh, G6PDH counter, Diaphorase act, Tb hexokinase)
O=C(Nc1cccc(Cl)c1)Nc1sccc1-c1nc2ccccc2s1	PfG6PD inh 97 (no result: Diaphorase inh, G6PDH counter, Diaphorase act) | PfG6PD confirm inactive
Cc1nc2scc(-c3ccccc3)c2c(=O)n1N	none
Cc1ccc(NC(=O)c2cc(N3C(=O)C=CC3=O)ccc2N2CCOCC2)cc1Cl	PfG6PD inh 74 | PfG6PD confirm 102 | Diaphorase 10uM inactive | Diaphorase 30uM inactive
O=S(=O)(c1ccsc1)N1CC=C(c2ccccc2)CC1	none (no result: Diaphorase inh, G6PDH counter, Diaphorase act, Tb hexokinase)
N#CCCN(C(=S)NC(=O)C1CCCCC1)c1ccccc1F	none (no result: Diaphorase inh, G6PDH counter, Diaphorase act, Tb hexokinase)
O=C(NNC(=S)NC(=O)c1ccccc1[N+](=O)[O-])c1ccccc1[N+](=O)[O-]	none
c1ccc2[nH]c(N3CCOCC3)nc2c1	none
Fc1ccc(COc2ccccc2C(=S)N2CCCC2)cc1	PfG6PD inh 70 | PfG6PD confirm inactive
CCN(CC)S(=O)(=O)c1ccc(N2CCCCC2)c(NC(=O)/C(C#N)=C/c2ccc(OC)cc2)c1	none
CC(C)C(=O)Nc1nnc(SCC(=O)NCc2ccco2)s1	none
O=[N+]([O-])c1ccc(Oc2cccc3cccnc23)c([N+](=O)[O-])c1	PfG6PD inh 119 | PfG6PD confirm 95 | Diaphorase 10uM 85 | Diaphorase 30uM 75
O=S(=O)(c1cccs1)N1CCCc2cccc(O)c21	PfG6PD inh 93 | PfG6PD confirm inactive
COc1cc2c(cc1OC)C(Cc1ccccc1[N+](=O)[O-])=NCC2	none (no result: Diaphorase inh, G6PDH counter, Diaphorase act, Tb hexokinase) | PfG6PD confirm inactive
CCCN(Cc1cc2ccc(C)cc2[nH]c1=O)C(=O)c1ccccn1	PfG6PD inh 96 | PfG6PD confirm 69 | Diaphorase 10uM 50 | Diaphorase 30uM 50
Cc1ccc(S(=O)(=O)N2CCOCC2)cc1C(=O)NC(C)CCc1ccccc1 (stereo not given)	none (no result: Diaphorase inh, G6PDH counter, Diaphorase act, Tb hexokinase)
Cc1cc(C(=O)Cn2nnc3ccccc3c2=O)c(C)n1-c1ccccc1F	PfG6PD inh 65 | PfG6PD confirm inactive
CC(=O)Nc1ccc2c(=O)n(-c3ccccc3)sc2c1	PfG6PD inh 127 (no result: Diaphorase inh, G6PDH counter, HKDC1 inh, Diaphorase act, Tb hexokinase) | PfG6PD confirm 105 | Diaphorase 10uM inactive | Diaphorase 30uM inactive
COc1ccc(-c2csc(NC(=S)NC(=O)c3ccco3)n2)cc1	none
N#Cc1ccc(Oc2cccc3cccnc23)c([N+](=O)[O-])c1	PfG6PD inh 102 (no result: Diaphorase inh, G6PDH counter, Diaphorase act, Tb hexokinase) | PfG6PD confirm 70 | Diaphorase 10uM 64 | Diaphorase 30uM inactive
COc1ccc(-c2csc(NC(=O)COC(=O)c3ccco3)n2)cc1	PfG6PD inh 59.9 | PfG6PD confirm inactive
O=C(/C=C/c1cccc(Cl)c1)NNC(=O)c1ccncc1	none (no result: Diaphorase inh, G6PDH counter, Diaphorase act, Tb hexokinase)
CC1CCN(CC(O)COc2ccc(-c3ccccc3)cc2)CC1 (stereo not given)	none (no result: Diaphorase inh, G6PDH counter, Diaphorase act, Tb hexokinase)
CCc1c(C)nc2cc(-c3ccc(OC)c(OC)c3)nn2c1NCC1CC1	PfG6PD inh 61.9 | PfG6PD confirm inactive

Source: PubChem (several laboratories)
